Results published in ChEMBL document CHEMBL1132237, “Fluorination of 3-(3-(piperidin-1-yl)propyl)indoles and 3-(3-(piperazin-1-yl)propyl)indoles gives selective human 5-HT1D receptor ligands with improved pharmacokinetic profiles” (J Med Chem, 1999).
Several values for one entry are separate records, joined by “and”; a condition that tells them apart may be missing. Identical values can stand only once.

Tests used:
[1] = target: T1, 5-hydroxytryptamine receptor 1B (Homo sapiens, UniProt P28222); test: Agonist-induced [35S]GTP-gamma-S, binding in CHO cells stably transfected with human 5-hydroxytryptamine 1B receptor; type: functional, cell-based
Procedure, shortened: (§1)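 [35S]GTPγS binding stimulated by agonist, measured in CHO cells stably transfected with the human 5-HT1D or 5-HT1B receptor. EC50 values are the logarithmic mean of 2–3 independent determinations. Maximum variance of individual log(EC50) values from the mean was 4%.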

[2] = target: T1, 5-hydroxytryptamine receptor 1B; test: Efficacy was evaluated relative to human 5-HT1B receptor using [35S]GTP-gamma-S, as radioligand; type: functional
[3] = target: T1, 5-hydroxytryptamine receptor 1B; test: Displacement of specific [3H]5-HT binding to cloned human 5-hydroxytryptamine 1B receptor expressed in CHO cells; type: cell-based
Procedure, shortened: (§2)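 Radioligand binding to human 5-HT1D and 5-HT1B receptors stably expressed in CHO cells. Radioligand was used at approximately its KD for each receptor. IC50 values are the logarithmic mean of 2–5 independent determinations, each run in duplicate. Maximum variance from the mean of log(IC50) was 4%. Selectivity is IC50(1B)/IC50(1D).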

[4] = target: T2, 5-hydroxytryptamine receptor 1D (Homo sapiens, UniProt P28221); test: Displacement of specific [3H]5-HT binding to cloned human 5-hydroxytryptamine 1D receptor expressed in CHO cells; type: cell-based; procedure, shortened: as §2
[5] = target: Serotonin 1 receptors; 5-HT1B & 5-HT1D (Homo sapiens) (UniProt P28222+P28221); test: Selectivity towards 5-HT1D and to that of 5-HT1B in CHO cells; type: cell-based; procedure, shortened: as §2
[6] = pKa value by potentiometric; type: physicochemical
Procedure, shortened: (§3)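 Potentiometric titration in MeOH–H2O cosolvent with ionic strength set by 0.15 M KCl. Three titrations at different water/cosolvent ratios gave psKa values. Aqueous pKa was obtained by Yasuda–Shedlovsky extrapolation to 100% water, plotting psKa + log[H2O] against 1/ε.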

Rattus norvegicus [7] = test: Oral absorption study in rat plasma obtained from hepatic portal vein after 2 hours of administration of 3 mg/kg orally; type: functional, organism-based; set-up: dose 3 mg/kg
Procedure, shortened: (§4)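 Male Sprague–Dawley rats, fasted overnight and with no surgery, received 3 mg/kg orally as a 0.6 mg/mL solution in PEG 400:5 mM HCl (25:75 v/v). Terminal blood was taken from the heart and hepatic portal vein under isoflurane at 0.5 and 2 h, three rats per time point. Plasma drug was measured by electrospray mass spectrometry. Values are mean ± SEM.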

Rattus norvegicus [8] = test: Oral absorption study in rat plasma obtained from cardiac blood samples after 0.5 hours of administration of 3 mg/kg orally; type: functional, organism-based; set-up: dose 3 mg/kg; procedure, shortened: as §4
Rattus norvegicus [9] = test: Oral absorption study in rat plasma obtained from cardiac blood samples after 2 hours of administration of 3 mg/kg orally; type: functional, organism-based; set-up: dose 3 mg/kg; procedure, shortened: as §4
Rattus norvegicus [10] = test: Oral absorption study in rat plasma obtained from hepatic portal vein after 0.5 hours of administration of 3 mg/kg orally; type: functional, organism-based; set-up: dose 3 mg/kg; procedure, shortened: as §4
[11] = The compound was evaluated for the pKa units relative to N-methyl-piperazine.; type: physicochemical
[12] = Relative protonation energy of the compound
[13] = target: T2, 5-hydroxytryptamine receptor 1D; test: Agonist-induced [35S]GTP-gamma-S, binding in CHO cells stably transfected with human 5-hydroxytryptamine 1D receptor; type: functional, cell-based; procedure, shortened: as §1
[14] = Oral bioavailability in rat; type: ADME, organism-based; settings: in vivo
Procedure, shortened: (§5)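 Male Sprague–Dawley rats (~300 g) were fasted overnight and tail-artery cannulated under isoflurane, then allowed to recover for at least 30 min. Each received 3 mg/kg by tail-vein bolus (3 mg/mL in PEG 300:5 mM HCl 25:75) or by gavage (0.6 mg/mL in PEG 400:5 mM HCl 25:75), three rats per route. Serial blood was sampled up to 6 h. Plasma was analysed by solid-phase extraction and reverse-phase HPLC with fluorescence detection (ex 235, em 370 nm) against spiked-plasma calibration curves.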

[15] = pKa value by potentiometric method; type: physicochemical; procedure, shortened: as §3
[16] = The compound was evaluated for the pKa units relative to N-methyl-piperazine; type: physicochemical
[17] = target: T1, 5-hydroxytryptamine receptor 1B; test: Efficacy of compound was evaluated relative to human 5-hydroxytryptamine 1B receptor using [35S]GTP-gamma-S, as radioligand; type: functional
[18] = Rate of clearance in rat was determined; type: ADME, organism-based; settings: plasma, read-out: Clp; procedure, shortened: as §5
[19] = pKa value was determined; type: physicochemical; procedure, shortened: as §3
[20] = target: T2, 5-hydroxytryptamine receptor 1D; test: Efficacy was evaluated relative to human 5-hydroxytryptamine 1D receptor using [35S]GTP-gamma-S, as radioligand; type: functional
[21] = Cmax in rat; type: ADME, organism-based; settings: in vivo; procedure, shortened: as §5

T2 sequence (P28221 whole entry): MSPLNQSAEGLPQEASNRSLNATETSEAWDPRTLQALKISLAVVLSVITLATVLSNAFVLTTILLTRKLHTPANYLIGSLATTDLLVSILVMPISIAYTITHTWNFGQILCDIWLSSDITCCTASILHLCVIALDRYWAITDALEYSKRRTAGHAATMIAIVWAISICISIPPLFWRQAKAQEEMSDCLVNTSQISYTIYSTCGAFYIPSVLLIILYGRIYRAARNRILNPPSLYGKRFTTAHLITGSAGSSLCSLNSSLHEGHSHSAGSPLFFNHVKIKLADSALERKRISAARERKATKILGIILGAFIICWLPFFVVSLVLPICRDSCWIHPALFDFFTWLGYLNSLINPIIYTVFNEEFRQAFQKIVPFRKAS
T1 sequence (P28222 whole entry): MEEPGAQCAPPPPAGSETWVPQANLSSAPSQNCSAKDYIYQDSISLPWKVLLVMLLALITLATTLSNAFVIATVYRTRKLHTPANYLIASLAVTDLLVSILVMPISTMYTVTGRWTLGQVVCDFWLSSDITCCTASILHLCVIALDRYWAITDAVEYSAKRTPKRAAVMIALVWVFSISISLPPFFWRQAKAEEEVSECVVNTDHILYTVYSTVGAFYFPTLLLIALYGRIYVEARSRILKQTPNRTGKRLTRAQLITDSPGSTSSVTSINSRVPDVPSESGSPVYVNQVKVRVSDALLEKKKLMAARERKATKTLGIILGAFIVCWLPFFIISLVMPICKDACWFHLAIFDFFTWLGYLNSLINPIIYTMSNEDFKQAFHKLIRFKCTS

SMILES	EC50 [1]	Efficacy [2]	IC50 [3]	IC50 [4]	Selectivity [5]	EC50 [13]	bioavailability [14]	clearance [18]	Plasma concentration (Rattus norvegicus [7])	Plasma concentration (Rattus norvegicus [8])	Plasma concentration (Rattus norvegicus [9])	Plasma concentration (Rattus norvegicus [10])	other results
c1ccc(CC2CCN(CCCc3c[nH]c4ccc(-n5cnnc5)cc34)CC2)cc1	120 nM	62%	19 nM	0.3 nM	63				33 ng/mL	< 2 ng/mL	< 2 ng/mL	25 ng/mL	pKa [6]: 9.7
CN1CCCCC1 [N-METHYLPIPERIDINE]													delta pKa [11]: 0; RPE [12]: 0
CN(Cc1ccccc1)C1CCN(CCCc2c[nH]c3ccc(-n4cnnc4)cc23)CC1	1400 nM	77%	140 nM	2.1 nM	67	1.5 nM			66 ng/mL	< 1 ng/mL	5 ng/mL	4 ng/mL	pKa [6]: 9.3
CN1CCCC(F)C1 (stereo not given)													delta pKa [11]: -1.83; RPE [12]: 4.42 and 2.5; delta pKa [16]: -3.24
Fc1cccc(CCN2CCN(CC(F)(F)Cc3c[nH]c4ccc(-n5cnnc5)cc34)CC2)c1			1600 nM	15 nM	107	35 nM		67 mL/min/kg	61 ng/mL	< 4 ng/mL	< 4 ng/mL	503 ng/mL	Efficacy [20]: 78%

The next lines start with results.

EC50 [1]	Efficacy [2]	IC50 [3]	IC50 [4]	Selectivity [5]	EC50 [13]	bioavailability [14]	clearance [18]	SMILES	Plasma concentration (Rattus norvegicus [7])	Plasma concentration (Rattus norvegicus [8])	Plasma concentration (Rattus norvegicus [9])	Plasma concentration (Rattus norvegicus [10])	other results
450 nM	77%	62 nM	0.9 nM	69	0.9 nM	14%		FC(Cc1c[nH]c2ccc(-n3cnnc3)cc12)CN1CCC(Cc2ccccc2)CC1 (stereo not given)	258 ng/mL	196 ng/mL	46 ng/mL	781 ng/mL	pKa [15]: 8.7
430 nM				140		27%	84 mL/min/kg	Fc1cccc(CCN2CCN(CCCc3c[nH]c4ccc(-n5cnnc5)cc34)CC2)c1					Efficacy [17]: 71%; pKa [19]: 8.3
10000 nM	78%	1000 nM	8.5 nM	118	34 nM	11%	43 mL/min/kg	FC(F)(Cc1c[nH]c2ccc(-n3cnnc3)cc12)CN1CCC(OCc2ccccc2)CC1					Efficacy [20]: 100%; Cmax [21]: 157 ng/mL; pKa [15]: 5.9
